Molecules are shown by their SMILES. Calls of active or inactive are those of the source. The calls are words filed in the database; no cut-off is given here.

Data set [1] has as its system HL-60. In words: Cytotoxicity against human HL-60 cells assessed as reduction in cell viability after 48 hrs by AlamarBlue assay. The format is functional, cell-based. The gist of the method: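 HL-60 cells grown at 37 °C, 5% CO2, seeded at 2 x 10⁵ cells/mL. Compound in DMSO was dispensed acoustically at 10 concentrations (top 10 µM, 1:2 dilutions). After 48 h, AlamarBlue was added for a further 5 h and fluorescence read (ex 544/em 590 nm). DMSO-only wells served as maximal growth; medium-only wells gave background correction.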

Data set [2] is described as follows: Toxicity in Artemia salina assessed as mortality at 10 ug/ml after 24 hrs by Meyer method. To be noted: at 10 µg/mL. Put shortly:
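Brine shrimp test after Meyer, modified. Artemia salina eggs were hatched in artificial seawater. Tubes held 30–40 nauplii in 4.95 mL seawater, plus 50 µL DMSO solution of compound (final 10 µg/mL). Elaiophylin was the positive control and DMSO alone the negative control. Mortality was scored after 24 h.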

Data set [3] concerns Vibrio anguillarum. In words: Antimicrobial activity against Vibrio anguillarum 90-11-287 assessed as reduction in microbial growth after 24 hrs by agar well diffusion assay. It is filed as functional, organism-based. Put shortly: (§1)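 Agar well diffusion on Instant Ocean agar (3% Instant Ocean, 3.33 g/L casamino acids, 4 g/L glucose, 10 g/L agar) seeded with pathogen. Wells 4 mm in diameter, 32-38 mm apart, each got 30 µL of a 100 µg/100 µL MeOH solution. Medium and MeOH wells were controls; the positive control was sterile-filtered supernatant of tropodithietic acid-producing Phaeobacter inhibens DSM17395. Incubated 24 h at 25 °C; inhibition zone diameter measured.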
Background: In agar diffusion tests the substance spreads into inoculated agar from a disc or well.

In data set [4] the test system is Candida albicans. Briefly: Antifungal activity against Candida albicans IBT 654.38 assessed as reduction in microbial growth after 16 to 24 hrs by agar well diffusion assay. The format is functional, organism-based. To be noted: time 16-24 hrs, in the assay text read “paper disk diffusion assay” for “agar well diffusion assay”. Put shortly: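 Disk diffusion: a glucose–peptone agar base layer (pH 4.8) was inoculated with the yeast. 6 mm paper disks carried 80 µg compound applied in CH2Cl2 and were dried under sterile conditions before placing. Incubated 28 °C for 16–24 h; inhibition zone diameter measured.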

Data set [5] concerns Staphylococcus aureus. Briefly: Antimicrobial activity against Staphylococcus aureus 8325 assessed as reduction in microbial growth after 24 hrs by agar well diffusion assay. It is filed as functional, organism-based. Put shortly: as §1

For `COC(=O)[C@H](C)/N=[N+]([O-])/C=C\CCCCCCCCCC(C)C`, the IC50 result in data set [1] (hl-60) was “Nd(Unstable)”. For the same compound, the mortality at 24 h, 10 ug/ml in data set [2] was 100%. For the same compound, the outcome in data set [3], in data set [4] and in data set [5] was inactive.
Consider `CCC(C)CCCCCCCCC/C=C\[N+]([O-])=N\[C@@H](C)C(=O)OC` (some centres undefined), for which, in data set [1] (Homo sapiens, HL-60, 48 h, read-out: IC50), the IC50 was found to be 2.2 µM.
On to `COC(=O)[C@H](C)/N=[N+]([O-])/C=C/CCCCCCCCCC(C)C`, for which the result in data set [3] and in data set [5] was inactive.
Turning to `CC[C@@H]1[C@@H](C)O[C@@](O)([C@@H](C)[C@H](O)[C@H](C)[C@H]2OC(=O)/C=C/C=C/[C@H](C)[C@@H]([C@@H](C)[C@@H](O)[C@H](C)[C@@]3(O)C[C@@H](O[C@H]4C[C@H](O)[C@H](O)[C@H](C)O4)[C@H](CC)[C@@H](C)O3)OC(=O)/C=C/C=C/[C@@H]2C)C[C@H]1O[C@H]1C[C@H](O)[C@H](O)[C@H](C)O1`, the mortality at 24 h, 10 ug/ml in data set [2] came out at 78%.

The term IC50 denotes the concentration that inhibits the measured activity by half. As a reminder, the mortality is the share of the test organisms that died.

These data come from ChEMBL document CHEMBL4673305, “Azodyrecins A-C: Azoxides from a Soil-Derived Streptomyces Species” (J Nat Prod, 2020).
